In ChEMBL document CHEMBL1123167, “Synthesis and evaluation of phenyl- and benzoylpiperazines as potential serotonergic agents” (J Med Chem, 1986):
Active and inactive are the calls of the source. No cut-off for these calls is given here.

Tests used:
[1] = Displacement of […] from 5-hydroxytryptamine 1 receptor of rat cortex
[2] = target: Serotonin 2 (5-HT2) receptor (Rattus norvegicus, UniProt P30994+P08909+P14842); experiment: Displacement of [3H]ketanserin from 5-hydroxytryptamine 2 receptor of rat cortex
Method in brief: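 Rat tissue homogenate (4 mg wet weight per assay) in 50 mM Tris, 5 mM MgCl2, 0.5 mM EDTA, pH 7.4 at 37 °C, competed against 0.4 nM [3H]ketanserin. Bound ligand was collected on glass fiber filters and counted by liquid scintillation. Assays were run in triplicate. IC50 came from a 23-point curve by nonlinear least-squares fitting, and Ki = IC50/(1 + [D]/KD).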

Rattus norvegicus [3] = experiment: Stimulus generalization in DOM-trained rats at dosage 0.1 mg/kg. Number of animals responding/number of animals are 3/3; format: functional
Rattus norvegicus [4] = experiment: Stimulus generalization in DOM-trained rats at dosage 0.5 mg/kg. Number of animals responding/number of animals are 2/3; format: functional
Rattus norvegicus [5] = experiment: Stimulus generalization in TFMPP-trained rats at dosage 1.0 mg/kg. Number of animals responding/number of animals are 5/5; format: functional
Rattus norvegicus [6] = experiment: Stimulus generalization in TFMPP-trained rats at dosage 1.2 mg/kg. Number of animals responding/number of animals are 5/5; format: functional
Rattus norvegicus [7] = experiment: Stimulus generalization in TFMPP-trained rats at dosage 0.1 mg/kg. Number of animals responding/number of animals are 4/5; format: functional
Rattus norvegicus [8] = experiment: Stimulus generalization in TFMPP-trained rats at dosage 0.4 mg/kg. Number of animals responding/number of animals are 3/4; format: functional
Rattus norvegicus [9] = experiment: Stimulus generalization in TFMPP-trained rats at dosage 0.05 mg/kg. Number of animals responding/number of animals are 4/4; format: functional
Rattus norvegicus [10] = experiment: Stimulus generalization in DOM-trained rats at dosage 1.0 mg/kg. Number of animals responding/number of animals are 0/3; D=Disruption of behavior; format: functional, organism-based; set-up: dose 1 mg/kg
Rattus norvegicus [11] = experiment: Compound was evaluated for ED50 in DOM-trained rats at dosage 9.0 mg/kg. Number of animals responding/number of animals are 3/3; format: functional
Rattus norvegicus [12] = experiment: Stimulus generalization in DOM-trained rats at dosage 1.0 mg/kg. Number of animals responding/number of animals are 3/3; format: functional
Rattus norvegicus [13] = experiment: Stimulus generalization in DOM-trained rats at dosage 3.0 mg/kg. Number of animals responding/number of animals are 3/3; format: functional
Rattus norvegicus [14] = experiment: Stimulus generalization in DOM-trained rats at dosage 5.0 mg/kg. Number of animals responding/number of animals are 3/3; format: functional
Rattus norvegicus [15] = experiment: Stimulus generalization in DOM-trained rats at dosage 8.0 mg/kg. Number of animals responding/number of animals are 3/3; format: functional
Rattus norvegicus [16] = experiment: Stimulus generalization in DOM-trained rats at dosage 9.0 mg/kg. Number of animals responding/number of animals are 3/3; format: functional
Rattus norvegicus [17] = experiment: Compound was evaluated for ED50 in TFMPP-trained rats at dosage 0.50 mg/kg. Number of animals responding/number of animals are 4/4; format: functional
Rattus norvegicus [18] = experiment: Stimulus generalization in TFMPP-trained rats at dosage 0.50 mg/kg. Number of animals responding/number of animals are 5/5; format: functional; conditions: dose 0.5 mg/kg
Rattus norvegicus [19] = experiment: Stimulus generalization in TFMPP-trained rats at dosage 0.20 mg/kg. Number of animals responding/number of animals are 4/4; format: functional; conditions: dose 0.2 mg/kg
Rattus norvegicus [20] = experiment: Stimulus generalization in TFMPP-trained rats at dosage 0.30 mg/kg. Number of animals responding/number of animals are 4/4; format: functional; conditions: dose 0.3 mg/kg
Rattus norvegicus [21] = experiment: Stimulus generalization in TFMPP-trained rats at dosage 0.35 mg/kg. Number of animals responding/number of animals are 4/4; format: functional
Rattus norvegicus [22] = experiment: Stimulus generalization in TFMPP-trained rats at dosage 0.15 mg/kg. Number of animals responding/number of animals are 3/3; format: functional
Rattus norvegicus [23] = experiment: Stimulus generalization in TFMPP-trained rats at dosage 0.1 mg/kg. Number of animals responding/number of animals are 4/4; format: functional
Rattus norvegicus [24] = experiment: Stimulus generalization in DOM-trained rats at dosage 12 mg/kg. Number of animals responding/number of animals are 4/4; format: functional
Rattus norvegicus [25] = experiment: Stimulus generalization in DOM-trained rats at dosage 13.5 mg/kg. Number of animals responding/number of animals are 3/4; format: functional
Rattus norvegicus [26] = experiment: Stimulus generalization in DOM-trained rats at dosage 14.0 mg/kg. Number of animals responding/number of animals are 1/5; D=Disruption of behavior; format: functional, organism-based; set-up: dose 14 mg/kg
Rattus norvegicus [27] = experiment: Stimulus generalization in DOM-trained rats at dosage 15 mg/kg. Number of animals responding/number of animals are 1/4; D=Disruption of behavior; format: functional, organism-based; set-up: dose 15 mg/kg
Rattus norvegicus [28] = experiment: Stimulus generalization in DOM-trained rats at dosage 18 mg/kg. Number of animals responding/number of animals are 0/4; D=Disruption of behavior; format: functional, organism-based; set-up: dose 18 mg/kg
Rattus norvegicus [29] = experiment: Stimulus generalization in TFMPP-trained rats at dosage 1.2 mg/kg. Number of animals responding/number of animals are 4/4; format: functional
Rattus norvegicus [30] = experiment: Stimulus generalization in TFMPP-trained rats at dosage 10 mg/kg. Number of animals responding/number of animals are 3/3; format: functional
Rattus norvegicus [31] = experiment: Stimulus generalization in TFMPP-trained rats at dosage 15 mg/kg. Number of animals responding/number of animals are 3/3; format: functional
Rattus norvegicus [32] = experiment: Stimulus generalization in TFMPP-trained rats at dosage 3.0 mg/kg. Number of animals responding/number of animals are 4/4; format: functional
Rattus norvegicus [33] = experiment: Stimulus generalization in TFMPP-trained rats at dosage 6.0 mg/kg. Number of animals responding/number of animals are 4/4; format: functional
Rattus norvegicus [34] = experiment: Stimulus generalization in DOM-trained rats at dosage 6.0 mg/kg. Number of animals responding/number of animals are 5/5; format: functional
Rattus norvegicus [35] = experiment: Stimulus generalization in TFMPP-trained rats at dosage 10 mg/kg. Number of animals responding/number of animals are 5/5; format: functional
Rattus norvegicus [36] = experiment: Stimulus generalization in TFMPP-trained rats at dosage 2.0 mg/kg. Number of animals responding/number of animals are 4/4; format: functional
Rattus norvegicus [37] = experiment: Stimulus generalization in TFMPP-trained rats at dosage 5.0 mg/kg. Number of animals responding/number of animals are 4/4; format: functional
Rattus norvegicus [38] = experiment: Stimulus generalization in TFMPP-trained rats at dosage 0.3 mg/kg. Number of animals responding/number of animals are 3/3; format: functional
Rattus norvegicus [39] = experiment: Compound was evaluated for Effective Dose DOM-trained rats at dosage 12.0 mg/kg. Number of animals responding/number of animals are 5/5; format: functional
Rattus norvegicus [40] = experiment: Stimulus generalization in DOM-trained rats at dosage 12.0 mg/kg. Number of animals responding/number of animals are 5/5; format: functional
Rattus norvegicus [41] = experiment: Stimulus generalization in DOM-trained rats at dosage 4.0 mg/kg. Number of animals responding/number of animals are 5/5; format: functional
Rattus norvegicus [42] = experiment: Stimulus generalization in DOM-trained rats at dosage 6.0 mg/kg. Number of animals responding/number of animals are 4/4; format: functional
Rattus norvegicus [43] = experiment: Stimulus generalization in TFMPP-trained rats at dosage 1.5 mg/kg. Number of animals responding/number of animals are 3/3; format: functional
Rattus norvegicus [44] = experiment: Stimulus generalization in TFMPP-trained rats at dosage 12.0 mg/kg. Number of animals responding/number of animals are 2/3; format: functional
Rattus norvegicus [45] = experiment: Stimulus generalization in TFMPP-trained rats at dosage 12.5 mg/kg. Number of animals responding/number of animals are 0/3; Disruption of Behavior; format: functional, organism-based; set-up: dose 12.5 mg/kg
Rattus norvegicus [46] = experiment: Stimulus generalization in TFMPP-trained rats at dosage 5.0 mg/kg. Number of animals responding/number of animals are 3/3; format: functional
Rattus norvegicus [47] = experiment: Stimulus generalization in TFMPP-trained rats at dosage 8.0 mg/kg. Number of animals responding/number of animals are 3/3; format: functional
Rattus norvegicus [48] = experiment: Stimulus generalization in DOM-trained rats at dosage 8.0 mg/kg. Number of animals responding/number of animals are 5/5; format: functional

## COc1ccccc1N1CCNCC1
[1]
  Ki: 35 nM
[2]
  Ki: 3500 nM
Rattus norvegicus [3]
  Response: 12%
Rattus norvegicus [4]
  Response: 20%
Rattus norvegicus [5]
  Response: 81%
Rattus norvegicus [6]
  Response: 94%
Rattus norvegicus [7]
  Response: 33%
Rattus norvegicus [8]
  Response: 63%
Rattus norvegicus [9]
  Response: 23%
Rattus norvegicus [10]
  Response: inactive

## COc1cc(N2CCNCC2)c(OC)cc1Br
[1]
  Ki: 820 nM
[2]
  Ki: 2430 nM
Rattus norvegicus [11]
  ED50: 4.08 mg/kg
Rattus norvegicus [12]
  Response: 19%
Rattus norvegicus [13]
  Response: 31%
Rattus norvegicus [14]
  Response: 46%
Rattus norvegicus [15]
  Response: 72%
Rattus norvegicus [16]
  Response: 81%

## O=C(c1cccc(Cl)c1)N1CCNCC1
[1]
  Ki: 17100 nM
[2]
  Ki: 55600 nM

## COc1ccc(N)c(C(=O)CCN)c1
[1]
  Ki: 345 nM
[2]
  Ki: 8480 nM

## FC(F)(F)c1cccc(N2CCNCC2)c1
[1]
  Ki: 20 nM
[2]
  Ki: 160 nM
Rattus norvegicus [17]
  ED50: 0.17 mg/kg
Rattus norvegicus [18]
  Response: 93%
Rattus norvegicus [19]
  Response: 51%
Rattus norvegicus [20]
  Response: 70%
Rattus norvegicus [21]
  Response: 90%
Rattus norvegicus [9]
  Response: 25%
Rattus norvegicus [22]
  Response: 42%
Rattus norvegicus [23]
  Response: 8%

## COc1ccc(OC)c(N2CCNCC2)c1
[1]
  Ki: 1040 nM
[2]
  Ki: 8430 nM
Rattus norvegicus [24]
  Response: 28%
Rattus norvegicus [25]
  Response: 22%
Rattus norvegicus [26]
  Response: inactive
Rattus norvegicus [27]
  Response: inactive
Rattus norvegicus [28]
  Response: inactive
Rattus norvegicus [29]
  Response: 14%
Rattus norvegicus [30]
  Response: 19%
Rattus norvegicus [31]
  Response: 14%
Rattus norvegicus [32]
  Response: 6%
Rattus norvegicus [33]
  Response: 14%
Rattus norvegicus [34]
  Response: 10%

## Oc1ccccc1N1CCNCC1
[1]
  Ki: 150 nM
[2]
  Ki: 17200 nM
Rattus norvegicus [35]
  Response: 24%
Rattus norvegicus [36]
  Response: 12%
Rattus norvegicus [37]
  Response: 22%
Rattus norvegicus [38]
  Response: 17%

## COc1cc(N2CCNCC2)c(OC)cc1C
[1]
  Ki: 680 nM
[2]
  Ki: 4710 nM
Rattus norvegicus [39]
  ED50: 6.23 mg/kg
Rattus norvegicus [40]
  Response: 83%
Rattus norvegicus [41]
  Response: 21%
Rattus norvegicus [42]
  Response: 53%
Rattus norvegicus [43]
  Response: 11%
Rattus norvegicus [44]
  Response: 30%
Rattus norvegicus [45]
  Response: Disrupted behaviour
Rattus norvegicus [46]
  Response: 11%
Rattus norvegicus [47]
  Response: 7%
Rattus norvegicus [48]
  Response: 68%

## Cc1cccc(C(=O)N2CCNCC2)c1
[1]
  Ki: 20700 nM
[2]
  Ki: 49000 nM

## COc1ccc(OC)c(C(=O)N2CCNCC2)c1
[1]
  Ki: > 100000 nM
[2]
  Ki: > 100000 nM
